From PubChem BioAssay
MrgX1 allo act: human MrgX1 positive allosteric modulation, primary screen. Q96LB2. AID 588675. 310,000 tested, 0.63% active. MrgX1-HEK293, Fluo-4 calcium flux, FDSS; active compounds read high. B-score at 10 µM;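 active = plate-corrected calcium response at least 3 library SD above typical, normal starting fluorescence, not activating the receptor alone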;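 also: compound read alongside a low EC10 to EC30 dose of BAM8-22 agonist; peak minus trough fluorescence over baseline measured at the second addition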
Target sequence (Q96LB2 whole entry, looked up): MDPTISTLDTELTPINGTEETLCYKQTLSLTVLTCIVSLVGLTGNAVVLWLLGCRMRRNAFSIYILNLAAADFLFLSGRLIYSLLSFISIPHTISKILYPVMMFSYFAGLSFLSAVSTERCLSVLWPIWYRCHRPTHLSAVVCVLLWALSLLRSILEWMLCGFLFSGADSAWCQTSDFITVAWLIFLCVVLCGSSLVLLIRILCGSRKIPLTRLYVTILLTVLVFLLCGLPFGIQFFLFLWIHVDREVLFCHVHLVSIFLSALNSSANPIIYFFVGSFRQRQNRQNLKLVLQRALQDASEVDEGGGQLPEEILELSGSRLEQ
RGS4 act: RGS4 potentiation or activation; HEK293 M3R/inducible RGS4, carbachol calcium flux Fluo4; active compounds read low; B-score at 10 µM; 310,000 tested, 0.92% active; AID 463111;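 active = B-score of the integrated calcium signal more than 4 SD below the library mean, with starting fluorescence not abnormally high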;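 also: negative B-score means reduced calcium response which marks RGS4 activation or potentiation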
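System – HEK293 FlpIn-TREx cells, stable M3R, doxycycline-inducible RGS4 · Reagent – ECmax carbachol challenge · Times – compound preincubation 20 min at room temperature before agonist · Technique – Fluo4 fluorescence kinetic imaging of calcium · Measure – B score of integrated Fluo4 ratio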
RGS4 inh: inhibitors of human RGS4; HEK293 M3R/RGS4 inducible, Fluo-4 calcium flux; active compounds read high; triggered by carbachol at its EC20; 310,000 tested, 0.45% active; AID 463165; P49798; B-score at 10 µM;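 active = B-score, a plate-corrected calcium signal, over three deviations above library mean, with baseline fluorescence within five deviations of library mean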;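 also: RGS4 expression induced by doxycycline in cells with stable M3 receptor; B-score is computed from the integrated fluorescence ratio over baseline after carbachol; higher B-score means a larger calcium signal and so more RGS4 inhibition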
Target sequence (P49798 whole entry, looked up): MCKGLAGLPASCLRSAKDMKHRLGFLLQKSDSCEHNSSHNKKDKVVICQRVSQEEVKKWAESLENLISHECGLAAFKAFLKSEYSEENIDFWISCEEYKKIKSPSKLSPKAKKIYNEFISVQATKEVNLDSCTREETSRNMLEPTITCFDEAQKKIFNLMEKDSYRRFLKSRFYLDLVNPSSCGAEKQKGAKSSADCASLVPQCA
MrgX1 agonist: agonists of human MrgX1 receptor; 310,000 tested, 0.44% active; B-score at 10 µM; MrgX1-HEK293 cells, Fluo-4 calcium fluorescence, agonist mode; active compounds read high; Q96LB2;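 active = calcium response B-score plate-corrected fluorescence ratio at least 3 library SD, with starting fluorescence B-score inside 5 SD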
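Material: MrgX1-expressing HEK293 cells / Dosing: compound as first of three additions / Incubation: overnight seeding, then 1 h dark dye loading / Signal: Fluo-4 NW calcium fluorescence / Evaluation: B-scored fluorescence response ratio / Benchmarks: positive and negative control wells on each plate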
MrgX1 antagonist: antagonists of human MrgX1 receptor | 310,000 tested, 1.3% active | Q96LB2 | AID 588676 | B-score at 10 µM | MRGX1-HEK293 calcium flux, Fluo-4, BAM8-22 antagonism; active compounds read low;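 active = calcium-response B-score plate-corrected more than 3 library SD below zero, starting fluorescence within 5 deviations, no agonist response on first addition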;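 also: peak minus trough fluorescence over baseline after final BAM8-22 challenge near maximal dose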
MrgX1 allo conf: confirmation of human MrgX1 receptor positive allosteric modulators; 1,200 tested, 13% active; AID 602413; MrgX1-HEK293, Fluo-4 calcium fluorescence, FDSS; shares compounds with MrgX1 allo act; activation (ratio percentage), % at 10 µM;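 active = ratio at least 3 SD above the weak peptide control, stable starting fluorescence, no direct agonism earlier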;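 also: compound followed by low BAM8-22 agonist challenge near EC20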
MrgX1 antag conf: human MrgX1 receptor antagonism, re-confirmation screen | shares compounds with MrgX1 antagonist | MrgX1-HEK293, BAM8-22 calcium flux, Fluo-4; active compounds read low | remaining BAM8-22 calcium response % of control (active compounds read low), % at 10 µM | 2,300 tested, 19% active;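 active = remaining agonist calcium response no higher than 100% minus 3 SD of agonist-only control wells, with starting fluorescence near control levels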;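 also: agonist BAM8-22 given at a near maximal EC90 to ECmax level; peak minus minimum fluorescence divided by baseline after agonist addition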
HEK293 Ca flux: MrgX1 antagonist counter-screen hit in parental HEK293 cells; Fluo-4 calcium fluorescence, FDSS; fluorescence ratio F(max-min)/F0 at 10 µM; shares compounds with MrgX1 antagonist; AID 624111; 4,000 tested, 2% active;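 active = duplicate-averaged calcium fluorescence ratio at least three times the standard deviation of buffer wells, a nonspecific response in parental cells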
HEK293 Ca counter: MrgX1 allosteric activator counter-screen hit in parental HEK293 cells; fluorescence ratio F(max-min)/F0 at 10 µM; 4,000 tested, 0.4% active; parental HEK293 calcium flux, Fluo-4 fluorescence ratio; active compounds read high; shares compounds with MrgX1 antagonist;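 active = calcium fluorescence ratio, averaged over duplicates, at least 3 SD of the buffer-well ratio, meaning a nonspecific response in receptor-free cells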;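 also: untransfected parental HEK293 lacking MrgX1 used as counterscreen for MrgX1 allosteric activators; fluorescence change taken during the second addition on a kinetic imager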
HEK293 Ca cntr2: activity in parental HEK293 cells lacking MrgX1 receptor. shares compounds with MrgX1 antagonist. Fluo-4 calcium fluorescence (FDSS); active compounds read high. fluorescence ratio F(max-min)/F0 at 10 µM. 4,000 tested, 8.7% active;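 active = calcium fluorescence ratio at least three times the spread of buffer wells, meaning a non-specific response in parental cells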
An asterisk follows results filed as active. A selection: hits, their analogues and other compounds. The true share with any hit is near 3.5%.

Screening Oc1ccc(NC(=S)Nc2ccc(O)cc2)cc1 returned MrgX1 allo act 10*, RGS4 act inactive, RGS4 inh inactive, MrgX1 agonist inactive, MrgX1 antagonist inactive, MrgX1 allo conf inactive, HEK293 Ca flux inactive, HEK293 Ca counter inactive and HEK293 Ca cntr2 inactive.
Cc1cccc2cc3ccccc3nc12 was read as MrgX1 allo act 9.2*, RGS4 act inactive, RGS4 inh inactive, MrgX1 agonist inactive, MrgX1 antagonist inactive, MrgX1 allo conf inactive, HEK293 Ca flux inactive, HEK293 Ca counter inactive and HEK293 Ca cntr2 inactive.
For COc1cc(C(=O)NCCc2ccc(S(=O)(=O)N3CCCC3)cc2)cc(OC)c1OC the results were MrgX1 allo act inactive, RGS4 act inactive, RGS4 inh inactive, MrgX1 agonist inactive and MrgX1 antagonist inactive.
`COc1ccc(-c2csc(NC(=O)c3ccccc3NS(=O)(=O)c3ccc(F)c(F)c3)n2)cc1` gave MrgX1 allo act inactive, RGS4 act inactive, RGS4 inh inactive, MrgX1 agonist inactive, MrgX1 antagonist -6.5*, MrgX1 antag conf 63%*, HEK293 Ca flux inactive, HEK293 Ca counter inactive and HEK293 Ca cntr2 51*.
O=C(Cn1cc2c(n1)CCCCC2)Nc1ccccc1Cl was read as MrgX1 allo act 8*, RGS4 act inactive, RGS4 inh inactive, MrgX1 agonist inactive, MrgX1 antagonist inactive, MrgX1 allo conf inactive, HEK293 Ca flux inactive, HEK293 Ca counter inactive and HEK293 Ca cntr2 inactive.
For COC(=O)c1cc2c(C)[nH]c(C)c2cc(C(=O)OC)c1=O the results were MrgX1 allo act inactive, RGS4 act inactive, RGS4 inh inactive, MrgX1 agonist inactive and MrgX1 antagonist inactive.
Screening CCN(Cc1ccccc1)C(=O)Cn1cnc2c1c(=O)n(C)c(=O)n2C returned MrgX1 allo act inactive, RGS4 act inactive, RGS4 inh inactive, MrgX1 agonist inactive and MrgX1 antagonist inactive.
`CCn1c(COc2ccccc2)nnc1SCC(=O)NC1CC1` gave MrgX1 allo act inactive, RGS4 act inactive, RGS4 inh inactive, MrgX1 agonist inactive and MrgX1 antagonist inactive.
Screening Cc1ccccc1NC(=O)c1sc2nc(N3CCOCC3)c3c(c2c1N)CCCC3 returned MrgX1 allo act 7.2*, RGS4 act inactive, RGS4 inh inactive, MrgX1 agonist inactive, MrgX1 antagonist inactive, MrgX1 allo conf inactive, HEK293 Ca flux inactive, HEK293 Ca counter inactive and HEK293 Ca cntr2 inactive.
For COc1ccc(OC)c(/C=N/Nc2nc(C)cc(=O)[nH]2)c1 the results were MrgX1 allo act inactive, RGS4 act inactive, RGS4 inh inactive, MrgX1 agonist inactive and MrgX1 antagonist inactive.
Screening Cc1cccc(OCC(=O)Nc2cc(S(=O)(=O)N3CCCCC3)ccc2N2CCN(C)CC2)c1 returned MrgX1 allo act 16*, RGS4 act inactive, RGS4 inh inactive, MrgX1 agonist inactive, MrgX1 antagonist inactive, MrgX1 allo conf inactive, HEK293 Ca flux inactive, HEK293 Ca counter inactive and HEK293 Ca cntr2 inactive.
`O=S(=O)(Nc1ncnc2scc(-c3ccc(F)cc3)c12)c1cc(F)ccc1F` gave MrgX1 allo act 12*, RGS4 act inactive, RGS4 inh inactive, MrgX1 agonist inactive, MrgX1 antagonist inactive, MrgX1 allo conf inactive, HEK293 Ca flux inactive, HEK293 Ca counter inactive and HEK293 Ca cntr2 inactive.
For COC(=O)c1ccc(NC2(C#N)C(=O)Nc3ccccc32)cc1 (stereo not given) the results were MrgX1 allo act inactive, RGS4 act inactive, RGS4 inh inactive, MrgX1 agonist inactive and MrgX1 antagonist inactive.
`N#CCSc1nnc(COc2ccc3ccccc3c2)o1` gave MrgX1 allo act 25*, RGS4 act inactive, RGS4 inh inactive, MrgX1 agonist inactive, MrgX1 antagonist inactive, MrgX1 allo conf inactive, HEK293 Ca flux inactive, HEK293 Ca counter inactive and HEK293 Ca cntr2 inactive.
CSCCC(NC(=O)c1ccccc1Br)C(=O)N1CCCC(C(F)(F)F)C1 (stereo not given) was read as MrgX1 allo act inactive, RGS4 act inactive, RGS4 inh inactive, MrgX1 agonist inactive and MrgX1 antagonist inactive.
For O=S(=O)(Nc1nc2ccccc2s1)c1ccc(Cl)s1 the results were MrgX1 allo act 9.1*, RGS4 act inactive, RGS4 inh inactive, MrgX1 agonist inactive, MrgX1 antagonist -5.3*, MrgX1 allo conf inactive, MrgX1 antag conf inactive, HEK293 Ca flux inactive, HEK293 Ca counter inactive and HEK293 Ca cntr2 inactive.
O=C(c1ccc(Br)cc1)N1CCN(Cc2ccccc2)CC1 was read as MrgX1 allo act 6.5*, RGS4 act inactive, RGS4 inh inactive, MrgX1 agonist inactive, MrgX1 antagonist inactive, MrgX1 allo conf inactive, HEK293 Ca flux inactive, HEK293 Ca counter inactive and HEK293 Ca cntr2 inactive.
For CNc1cc(C)c(C#N)c2nc3ccccc3n12 the results were MrgX1 allo act inactive, RGS4 act inactive, RGS4 inh inactive, MrgX1 agonist inactive and MrgX1 antagonist inactive.
Screening O=c1[nH]c(Nc2ccccc2Cl)cc2ccccc12 returned MrgX1 allo act 8*, RGS4 act inactive, RGS4 inh inactive, MrgX1 agonist inactive, MrgX1 antagonist inactive, MrgX1 allo conf inactive, HEK293 Ca flux inactive, HEK293 Ca counter inactive and HEK293 Ca cntr2 inactive.
COc1ccc2[nH]c(=O)c(CN(Cc3nnnn3Cc3ccco3)C3CCCCC3)cc2c1 was read as MrgX1 allo act 9.3*, RGS4 act inactive, RGS4 inh inactive, MrgX1 agonist inactive, MrgX1 antagonist inactive, MrgX1 allo conf inactive, HEK293 Ca flux inactive, HEK293 Ca counter inactive and HEK293 Ca cntr2 inactive.
`CCCOc1ccc(NC(=O)c2c(-c3ccccc3)noc2C)cc1` gave MrgX1 allo act inactive, RGS4 act inactive, RGS4 inh inactive, MrgX1 agonist inactive and MrgX1 antagonist inactive.
